This is an account of results in publication PMC8341878 (RSC Chemical Biology, 2020).

One assay deals with E. coli D22 strain. Kind of assay: Microdilution broth assay. It is filed as cell-based, Escherichia coli. An outline of the steps: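 E. coli D22 was grown in Mueller Hinton broth to OD600 0.6–0.8, then diluted so wells held about 2 to 5 × 10^5 cfu per mL with serially diluted peptide in MH broth. Plates were read at 620 nm after 18–24 h at 37 °C. MIC was the lowest concentration with no turbidity increase. For MBC, wells were plated on LB agar; ≥99.9% kill versus inoculum. Duplicates, ≥2 independent experiments.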
Background: Broth dilution looks for growth in wells or tubes with falling amounts of substance.

Assay [1] has as its target ^EcSC (E. coli sliding clamp, DnaN) (Escherichia coli, UniProt P0A988). Kind of assay: ITC, peptide interaction with E. coli sliding clamp. It is filed as binding. The method in brief: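 Recombinant His-tagged E. coli DnaN was expressed in BL21(DE3) pLys (IPTG 0.1 mM, 28 °C overnight), purified by Ni-NTA then Source Q, and exchanged into 10 mM Hepes pH 7.4, 0.15 M NaCl, 3 mM EDTA. Peptide (100 to 400 μM) was injected stepwise into 20 or 30 μM clamp at 30 °C. Peptide-into-buffer controls were subtracted. Each titration was run at least twice; mean ± sd.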
A general note: In ITC the heat of successive injections is recorded.

The next assay deals with Mycobacterium smegmatis. As to conditions: cited from earlier work.
Setting [2] is: E. coli D22, decrease of at least 99.9% of cell viability vs inoculum, minimum of 2 independent biological replicates.

In brackets after ≈: the same amount, converted by molar mass. Several values for one entry are separate records, joined by “and”; a condition that tells them apart may be missing. Equal entries are not always repeated. Peptide text beside a SMILES is read from it.

For orientation: MBC means the lowest tested concentration that kills the bacteria rather than only halting them. Read a low MBC as greater bactericidal potency. Broadly, the MIC is the smallest concentration in the dilution series that meets the test's criterion for growth inhibition. High values mean a need for much substance, low ones inhibition by little substance. What is called Kd is the equilibrium constant for the complex coming apart.

^EcSC (E. coli sliding clamp, DnaN), sequence (P0A988 whole entry): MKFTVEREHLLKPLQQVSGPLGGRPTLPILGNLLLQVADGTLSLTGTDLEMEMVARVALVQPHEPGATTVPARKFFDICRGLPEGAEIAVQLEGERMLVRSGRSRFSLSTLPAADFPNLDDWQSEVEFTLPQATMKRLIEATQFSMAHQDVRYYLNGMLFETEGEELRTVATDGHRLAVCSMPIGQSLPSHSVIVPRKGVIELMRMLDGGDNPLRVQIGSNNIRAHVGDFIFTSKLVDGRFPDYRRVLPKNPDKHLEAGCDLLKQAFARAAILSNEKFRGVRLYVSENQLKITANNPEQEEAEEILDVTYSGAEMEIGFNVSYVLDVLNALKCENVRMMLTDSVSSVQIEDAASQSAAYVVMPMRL

Consider `CC1(C)S[C@@H]2[C@H](NC(=O)[C@H](N)c3ccccc3)C(=O)N2[C@H]1C(=O)O` [Ampicillin], for which, in the assay on E. coli D22 strain (Escherichia coli, D22STRAIN), the minimum bactericidal concentration (MBC) stood at 16 µg/mL (≈ 45.8 µM); the MIC is 22.9 µM to 45.8 µM and 8 µg/mL to 16 µg/mL.

The compound `CC[C@H](C)[C@H](NC(=O)[C@@H](CCCNC(=N)N)NC(=O)[C@H](CCCNC(=N)N)NC(=O)[C@@H]1CCCN1C(=O)[C@@H]1CCCN1C(=O)[C@H](CCCNC(=N)N)NC(=O)[C@@H]1CCCN1C(=O)[C@H](CCCNC(=N)N)NC(=O)[C@@H]1CCCN1C(=O)[C@H](CC(C)C)NC(=O)[C@H](Cc1ccc(O)cc1)NC(=O)[C@@H]1CCCN1C(=O)[C@@H]1CCCN1C(=O)[C@H](CCCCN)NC(=O)[C@H](CC(=O)O)NC(=O)[C@@H](N)C(C)C)C(=O)N[C@@H](Cc1ccc(O)cc1)C(=O)N[C@@H](CC(N)=O)C(=O)N[C@H](CCCNC(=N)N)C(=O)N[C@@H](CC(N)=O)C(=O)NCC(=O)N1CCC[C@H]1C(=O)N[C@@H](CCCNC(=N)N)C(=O)N[C@@H](CCC(N)=O)C(=O)N[C@@H](CC1CCCCC1)C(=O)N[C@@H](CC(=O)O)C(=O)N[C@@H](CC(C)C)C(=O)N[C@@H](Cc1ccccc1)C(=O)O` [Onc112-P7] (HELM PEPTIDE1{V.D.K.P.P.Y.L.P.R.P.R.P.P.R.[dR].I.Y.N.[dR].N.G.P.R.Q.[Cha].D.L.F}$$$$V2.0) had a Kd in assay [1] (SD) of 200 ± 0.1 nM. In addition, the MBC in the assay with E. coli D22 strain (setting [2]) was determined as 2 µg/mL (≈ 0.576 µM).

`CC[C@H](C)[C@H](NC(=O)[C@@H](CCCNC(=N)N)NC(=O)[C@H](CCCNC(=N)N)NC(=O)[C@@H]1CCCN1C(=O)[C@@H]1CCCN1C(=O)[C@H](CCCNC(=N)N)NC(=O)[C@@H]1CCCN1C(=O)[C@H](CCCNC(=N)N)NC(=O)[C@@H]1CCCN1C(=O)[C@H](CC(C)C)NC(=O)[C@H](Cc1ccc(O)cc1)NC(=O)[C@@H]1CCCN1C(=O)[C@@H]1CCCN1C(=O)[C@H](CCCCN)NC(=O)[C@H](CC(=O)O)NC(=O)[C@@H](N)C(C)C)C(=O)N[C@@H](Cc1ccc(O)cc1)C(=O)N[C@@H](CC(N)=O)C(=O)N[C@H](CCCNC(=N)N)C(N)=O` [Onc112] (HELM PEPTIDE1{V.D.K.P.P.Y.L.P.R.P.R.P.P.R.[dR].I.Y.N.[dR].[am]}$$$$V2.0): the “K D” value in assay [1] (ITC at 30 °C, R1 buffer 10 mM Hepes pH 7.4, 0.15 M NaCl, 3 mM EDTA, peptide 100-400 μM into SC 20 or 30 μM, means ± sd of at least 2 independent experiments, ni = no specific interaction) is given as “ni”. In the assay with E. coli D22 strain (setting [2]), this compound returned a minimal bactericidal concentration (MBC) of 1 µg/mL (≈ 0.418 µM).

`CC[C@H](C)[C@H](NC(=O)[C@@H]1CCCN1C(=O)[C@H](CCCNC(=N)N)NC(=O)[C@@H]1CCCN1C(=O)[C@@H]1CCCN1C(=O)[C@@H](NC(=O)[C@@H]1CCCN1C(=O)[C@H](CCCNC(=N)N)NC(=O)[C@@H]1CCCN1C(=O)[C@H](CC(C)C)NC(=O)[C@H](Cc1ccc(O)cc1)NC(=O)[C@H](CO)NC(=O)CNC(=O)[C@H](CCCCN)NC(=O)[C@H](CC(=O)O)NC(=O)[C@@H](N)C(C)C)[C@@H](C)O)C(=O)N[C@@H](Cc1ccc(O)cc1)C(=O)N[C@@H](CC(N)=O)C(=O)N[C@@H](CCCNC(=N)N)C(=O)N[C@@H](CC(N)=O)C(=O)NCC(=O)N1CCC[C@H]1C(=O)N[C@@H](CCCNC(=N)N)C(=O)N[C@@H](CCC(N)=O)C(=O)N[C@@H](CC1CCCCC1)C(=O)N[C@@H](CC(=O)O)C(=O)N[C@@H](CC(C)C)C(=O)N[C@@H](Cc1ccccc1)C(=O)O` [Py-P7] (HELM PEPTIDE1{V.D.K.G.S.Y.L.P.R.P.T.P.P.R.P.I.Y.N.R.N.G.P.R.Q.[Cha].D.L.F}$$$$V2.0) registered an MBC in the assay on E. coli D22 strain (setting [2]) of 8 µg/mL (≈ 2.42 µM).

`CN(C)[C@@H]1C(O)=C(C(N)=O)C(=O)[C@@]2(O)C(O)=C3C(=O)c4c(O)cccc4[C@@](C)(O)[C@H]3C[C@@H]12` [Tetracycline]: in the assay on E. coli D22 strain (Escherichia coli, D22STRAIN), the minimum bactericidal concentration (MBC) was 0.5 µg/mL (≈ 1.13 µM); the minimal inhibitory concentration (MIC) is 0.56 µM to 1.12 µM and 0.25 µg/mL to 0.5 µg/mL.

Turning to griselimycin, the frequency of resistance in the assay on Mycobacterium smegmatis is given as 5 × 10^−10.
